PGC1a Ac signal: raises PGC1a acetylation signal in U2OS cells; 350,000 tested, 0.21% active; AID 651723; activation, % at 15.6 µM; U2OS PGC1a acetylation AlphaScreen, overnight;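 active = every replicate reaching activation of at least 50%, whatever the mean replicate activation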;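 also: hits raise the AlphaScreen acetylation signal above neutral controls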
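System: flag-PGC1a/GCN5 U2OS cells / Input: 7000 cells/well / Compound: single test concentration per compound / Incubation: overnight compound treatment, 37 °C / Technique: AlphaScreen on lysates with anti-acetyl-lysine antibody, acceptor and donor beads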
A number is an active result; – = inactive. Only a selection was taken, and hits are over-represented in it overall.

SMILES | PGC1a Ac signal
CC(=O)OC[C@]12CC[C@H]3[C@@](C)(CC[C@H]4C(C)(C)CCC[C@]34C)[C@@H]1CC(C1=CC(=O)OC1O)O2 (stereo partly drawn) | –
Cc1c(C(=S)Nc2ccccc2)cnn1-c1ccc([N+](=O)[O-])cc1 | 71
O=C(N/N=C/C=C\c1ccccc1[N+](=O)[O-])c1cccnc1 | –
O=C(C[C@H]1C[C@H]2c3cc(NC(=O)C4CCC4)ccc3O[C@H]2[C@H](CO)O1)NCc1ccc(-c2ccccc2)cc1 | –
C[C@H]1CCC/C=C/[C@@H]2C[C@H](O)C[C@H]2[C@H](O)[C@H](S(=O)c2ccc(O)cc2)CC(=O)O1 (stereo partly drawn) | –
O=C(CNC(=O)c1sc2ccccc2c1Cl)NCc1ccccc1 | –
COc1ccc(NC(=O)C/C(C)=N/NC(=O)C(=O)NC(C)C)c(OC)c1 | –
C=CCN1C(=O)C(CC(=O)Nc2ccccc2F)S/C1=N\c1nccs1 (stereo not drawn) | –
CC[C@H](C)[C@H](NC(=O)c1ccc(Cl)cc1)C(=O)OCC(=O)c1ccc2c(c1)NC(=O)CO2 | –
CN(C)CCNc1oc(COc2ccc(-c3ccccc3)cc2)nc1C#N | –
CN1/C(=C/C(=O)c2nc(S(C)(=O)=O)ncc2Cl)C(C)(C)c2ccccc21 | –
CCc1nc2c(OCc3ccc(S(C)(=O)=O)cc3)cccn2c1N(C)C(=O)c1ccccc1F | –
C/C=C(/C)C(=O)O[C@@H]1c2cc(OC)c(OC)c(OC)c2-c2c(cc3c(c2OC)OCO3)C[C@H](C)[C@]1(C)O | 167
Cc1cccc(-c2nsc(SCC(=O)N3CCCC3)n2)c1 | –
O=C(NC(=S)Nc1ccc(CN2CCCCC2)cc1)c1cc2ccccc2o1 | –
C=CCNC(=O)CC1Nc2c3ccccc3nc(=S)n2C1=O (stereo not drawn) | –
O=C(c1ccc(NC(=O)C2(c3ccccc3)CCOCC2)cc1)N1CCOCC1 | –
Cc1cccc(CCN(CC(=O)NC(C)(C)C)C(=O)c2csnn2)c1 | –
COCC#Cc1cnc2c(c1)C(=O)N([C@H](C)CO)C[C@@H](C)[C@@H](CN(C)C(=O)c1cccnc1)O2 | –
COc1cccc(-c2nn(-c3ccccc3)cc2CN(C)C(C)c2ccncn2)c1 (stereo not drawn) | –
C#CC(=O)N(c1cc(OC)ccc1OC)C(C(=O)NC1CCCC1)c1cccs1 (stereo not drawn) | –
CC(C)CC(=O)/C(=C\c1ccc(Cl)cc1Cl)n1cncn1 | –
O=Nc1ccc(O)c2ncccc12 | 245.0
COc1ccc(-c2ccc(C3[C@@H]4CN(C(=O)Nc5cccc(F)c5)C[C@H]3N4)cc2)cc1 (stereo partly drawn) | 64
Cc1cc(C)cc(OC(=O)CS(=O)c2ccc(C(F)(F)F)cc2[N+](=O)[O-])c1 (stereo not drawn) | 64
SMILES | PGC1a Ac signal
Clc1ccc2nc(COc3ccccc3)[nH]c2c1 | 89
COc1ccc(CC(CC(=O)O)C(=O)Nc2ccc(OC)cc2)cc1 (stereo not drawn) | 50
O=C(NC(=S)Nc1cc(Cl)ccc1O)c1cccc(Br)c1 | –
COc1ccccc1C(=O)N1C(CC(=O)Nc2cc(Cl)ccc2C)C(=O)NC2CCCCC21 (stereo not drawn) | –
CC(=O)c1coc2c1cc(O)c1ccccc12 | 63
COc1cc(-c2cnc3c(NC=O)cc(-c4ccc(C)cc4)cn23)cc(OC)c1OC | 89
CC(=O)Cc1nsc(NC(=O)c2cccc(F)c2)n1 | –
O=C(NCc1cccc(Cl)c1)c1ccc(-n2ccnc2)c2ccoc12 | 52
c1ccc(N2CCN(C3CC4CCC3C4)CC2)cc1 (stereo not drawn) | –
CC(C)CC#Cc1ccc2c(c1)O[C@H](CN(C)C)[C@@H](C)CN([C@H](C)CO)S2(=O)=O | 59
O=C(CN1C(=O)C2CC=CCC2C1=O)Nc1nccs1 (stereo not drawn) | –
O=C(Nc1ccc(Cl)c(Cl)c1)N[C@@H]1CC[C@H](CCn2cc(C3CC3)nn2)O[C@H]1CO | –
Cc1ccc(/C=N/N2CCN(Cc3ccccc3)CC2)cc1 | –
C[C@H](CO)N1C[C@H](C)[C@@H](CN(C)C(=O)Nc2ccc(F)cc2)Oc2ncc(C#CC3CC3)cc2C1=O | –
COc1ccc(OC)c(NC(=O)C2C(C(=O)O)C3(Cl)C(Cl)=C(Cl)C2(Cl)C3(Cl)Cl)c1 (stereo not drawn) | –
O=C(Cn1ncc(Cl)c(Cl)c1=O)NC(=O)NC1CCCCC1 | –
O=[N+]([O-])c1cc(-c2ncccn2)c([N+](=O)[O-])s1 | –
O=C(CN1CCC(n2nnc3cc(F)ccc32)CC1)Nc1ccc2c(c1)CCC2 | 103
CC(C)C#Cc1ccc2c(c1)O[C@@H](CN(C)Cc1ccccc1)[C@@H](C)CN([C@@H](C)CO)S2(=O)=O | –
CN(C)S(=O)(=O)c1ccc(N2CCCC2)c(C(=O)NCc2cccc(C(F)(F)F)c2)c1 | 93
O=c1[nH]nc(-c2ccc(NCCCO)c([N+](=O)[O-])c2)c2ccccc12 | –
CCc1ccc(N/C(SCc2ccccc2C)=C(/C#N)C(=O)NCc2ccco2)cc1 | 84
CCN(CC)CCOc1ccc(/C(=C(/Cl)c2ccccc2)c2ccccc2)cc1 | 99
COc1ccc(CCCNC(=O)C2(C)Cc3c(-c4ccc5c(c4)OCO5)ccnc3O2)cc1 (stereo not drawn) | 54
O=C(Cn1ncc(Cl)c(Cl)c1=O)NCC1CCCCC1 | 151
SMILES | PGC1a Ac signal
S=c1nc[nH]c2c1cnn2Cc1ccccc1 | –
Fc1cccc(-c2ccc([C@@H]3[C@@H]4CN(Cc5nccs5)C[C@H]3N4)cc2)c1 | 75
NC(=O)C1CCN(C2=C(Cl)C(=O)c3ccccc3C2=O)CC1 | 66
O=C1C=CCCN1C(=O)/C=C/c1ccccc1Cl | –
COc1cccc(CN2C[C@@H]3N[C@H](C2)C3c2ccc(-c3cccc(C#N)c3)cc2)c1 (stereo partly drawn) | 79
Cc1cc(Br)c(OCc2ccc(C(=O)N/N=C/c3ccc[nH]3)cc2)c(Br)c1 | –
NCCCn1c(C(=O)c2cc(Cl)c(N)c(Cl)c2)c2ccc([N+](=O)[O-])cc2[n+]1[O-] | –
O=C1C=CC2(C=C1)O[C@H](Cc1ccccc1)[C@@H](Cc1ccccc1)O2 | –
O=C1c2ccsc2SCCN1Cc1cccc(Cl)c1 | 50
COc1ccc(NC(=O)Nc2ccc3c(c2)C(=O)N([C@H](C)CO)C[C@H](C)[C@@H](CN(C)S(=O)(=O)c2ccc(Cl)cc2)O3)cc1 | –
C[C@H](CO)N1C[C@H](C)[C@@H](CN(C)C(=O)C2CCCCC2)Oc2cc(C#Cc3ccncc3)ccc2S1(=O)=O | –
CCOC(=O)CN1C(=O)C(Sc2n[nH]c(-c3ccc(C)cc3)n2)CCc2ccccc21 (stereo not drawn) | 58.5

Assay outcomes from PubChem.
